Tests used:
[1] = biological target: T1, Transient receptor potential cation channel subfamily V member 1 (Homo sapiens, UniProt Q8NER1); assay: Percent absolute effect obtained with ionomycin, measured by the entry of [Ca2+] into human embryonic kidney HEK293 cells overexpressing hVR1; assay type: functional, cell-based
Method in brief: (§1)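 HEK-293 cells overexpressing human VR1, grown in MEM with nonessential amino acids, 10% FCS, 0.2 mM glutamine at 37 °C; plated on poly-L-lysine a day before. Cells loaded 2 h at 25 °C with 4 µM Fluo-3 methyl ester, washed, trypsinized, suspended in Tyrode pH 7.4 without BSA.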

[2] = biological target: T1, Transient receptor potential cation channel subfamily V member 1; assay: Concentration necessary to induce a relative half-maximal response measured by the entry of [Ca2+] into human embryonic kidney HEK293 cells overexpressing the human VR1; assay type: functional, cell-based; method in brief: as §1

T1 sequence (Q8NER1 whole entry): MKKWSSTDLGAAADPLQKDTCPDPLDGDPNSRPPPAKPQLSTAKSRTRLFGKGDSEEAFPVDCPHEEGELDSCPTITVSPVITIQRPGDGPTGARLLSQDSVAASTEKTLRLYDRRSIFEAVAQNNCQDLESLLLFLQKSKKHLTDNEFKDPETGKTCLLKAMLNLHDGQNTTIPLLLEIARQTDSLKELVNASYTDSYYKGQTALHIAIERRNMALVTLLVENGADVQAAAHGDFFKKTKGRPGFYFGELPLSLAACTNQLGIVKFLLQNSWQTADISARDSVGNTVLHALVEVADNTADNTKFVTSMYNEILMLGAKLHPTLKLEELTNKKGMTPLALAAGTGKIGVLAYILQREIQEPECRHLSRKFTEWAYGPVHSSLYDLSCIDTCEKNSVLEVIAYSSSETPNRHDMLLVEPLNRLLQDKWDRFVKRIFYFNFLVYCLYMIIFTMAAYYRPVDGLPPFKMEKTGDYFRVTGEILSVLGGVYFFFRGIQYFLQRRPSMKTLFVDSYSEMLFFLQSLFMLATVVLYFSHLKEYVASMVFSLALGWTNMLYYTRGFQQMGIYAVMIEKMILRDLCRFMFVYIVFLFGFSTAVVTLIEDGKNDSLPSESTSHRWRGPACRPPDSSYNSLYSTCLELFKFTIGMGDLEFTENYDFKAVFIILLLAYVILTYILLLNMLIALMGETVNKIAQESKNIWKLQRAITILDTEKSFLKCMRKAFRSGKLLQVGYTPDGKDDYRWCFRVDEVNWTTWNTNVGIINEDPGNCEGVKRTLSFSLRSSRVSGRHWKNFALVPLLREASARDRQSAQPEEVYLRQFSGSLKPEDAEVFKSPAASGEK

| Compound | Response [1] | EC50 [2] |
| --- | --- | --- |
| CCCCCCCCC#CCCCCCCCC(=O)NCc1ccc(O)c(OC)c1 | 73.7% | 12.6 nM |
| COc1cc(CNC(=O)CCCCCCCCCCCCCCCCCCC(=O)NCc2ccc(O)c(OC)c2)ccc1O | 83.4% | 501 nM |
| C=C(C(=O)NCc1ccc(O)c(OC)c1)[C@H]1CC[C@]2(C)CCC[C@](C)(O)[C@H]2C1 | 78.9% | 200 nM |
| C=CCCCCCCCCC(=O)NCc1ccc(O)c(OC)c1 | 85% | 2 nM |
| CCCCCC[C@H](C/C=C\CCCCCCCC(=O)NCc1ccc(O)c(OC)c1)OC(C)=O | 93.5% | – |
| CCCCCCCC[C@H]1C[C@H]1CCCCCCCCCCCC(=O)NCc1ccc(O)c(OC)c1 | 91% | 79.4 nM |
| CCCCCC[C@@H](O)CC1CC1CCCCCCCC(=O)NCc1ccc(O)c(OC)c1 (some centres not stated) | 98% | 5.01 nM |
| C/C=C/C=C/C(=O)NCc1ccc(O)c(OC)c1 | 34.6% | – |
| CCCCCC[C@@H](O)C/C=C\CCCCCCCC(=O)NCc1ccc(O)c(OC)c1 | 85% | 3.16 nM |
| COc1cc(CNC(=O)[C@H]2[C@@H](C=C(C)C)C2(C)C)ccc1O | 85% | 200 nM |
| COc1cc(CNC(=O)[C@@]2(C)CCC[C@@]3(C)[C@H]2CC=C2C=C(C(C)C)CC[C@@H]23)ccc1O | 37.5% | – |
| COc1cc(CNC(=O)C2CC2(C)CCCC(C)CCCC(C)CCCC(C)C)ccc1O (configuration not stated) | 91.2% | 2.51 nM |
| COc1cc(CNC(=O)CCCC/C=C/C(C)C)ccc1O | 65.4% | – |
| CCCCC/C=C\C/C=C\C/C=C\C/C=C\CCCC(=O)NCc1ccc(O)c(OC)c1 | 74.8% | 0.501 nM |
| COc1cc(CNC(=O)[C@]23CC[C@@H](C)[C@H](C)[C@H]2C2=CC[C@@H]4[C@@]5(C)CC[C@H](O)C(C)(C)[C@@H]5CC[C@@]4(C)[C@]2(C)CC3)ccc1O | 14.3% | – |
| CCCCCCCC/C=C\CCCCCCCCCCC(=O)NCc1ccc(O)c(OC)c1 | 91.4% | 3.16 nM |
| CCCCCCCC[C@@H]1C[C@@H]1CCCCCCCC(=O)NCc1ccc(O)c(OC)c1 | 86.7% | 1.26 nM |

| Compound | Response [1] | EC50 [2] |
| --- | --- | --- |
| CCCCCC[C@@H](O)CCCCCCCCCCC(=O)NCc1ccc(O)c(OC)c1 | 69.7% | 5.01 nM |
| COc1cc(CNC(=O)/C=C(\C)CCC[C@H](C)CCC[C@H](C)CCCC(C)C)ccc1O | 85% | 2 nM |
| COc1cc(CNC(=O)CCCCCCCCC2CC2)ccc1O | 96.2% | 3.16 nM |
| CCCCCCCCCCCCCCCCCC(=O)NCc1ccc(O)c(OC)c1 | 32.4% | – |
| CCCCCCCC/C=C\CCCCCCCC(=O)NCc1ccc(O)c(OC)c1 [OLVANIL] | 67.2% | 0.501 nM |
| C=C(C)[C@H]1CC=C(C(=O)NCc2ccc(O)c(OC)c2)CC1 | 74.5% | 794 nM |
| COc1cc(CNC(=O)C2C(C(=O)NCc3ccc(O)c(OC)c3)[C@H]3C=C[C@@H]2C3)ccc1O (stereo in doubt; cis) | 16.4% | – |
| COc1cc(CNC(=O)/C=C(C)/C=C/C=C(C)/C=C/C2=C(C)CCCC2(C)C)ccc1O | 92.6% | 3.98 nM |
| COc1cc(CNC(=O)/C=C(\C)CCC=C(C)C)ccc1O | 70.9% | 39.8 nM |
| COc1cc(CNC(=O)C2C(C(=O)NCc3ccc(O)c(OC)c3)[C@H]3C=C[C@@H]2C3)ccc1O (stereo in doubt; trans) | 37.2% | – |
| CCCCCC/C=C/C#CCCCCCCCC(=O)NCc1ccc(O)c(OC)c1 | 70.7% | 1.26 nM |
| COc1cc(CNC(=O)/C=C(\C)CC/C=C(\C)CCC=C(C)C)ccc1O | 79.9% | 0.501 nM |
| C=C(C)[C@@H]1CC[C@]2(C(=O)NCc3ccc(O)c(OC)c3)CC[C@]3(C)[C@H](CC[C@@H]4[C@@]5(C)CC[C@H](O)C(C)(C)[C@@H]5CC[C@]43C)[C@@H]12 | 88.6% | 126 nM |
| CCCCCCC(=O)CCCCCCCCCCC(=O)NCc1ccc(O)c(OC)c1 | 67% | 6.31 nM |
| COc1cc(CNC(=O)CC[C@H](C)[C@@H]2CC[C@H]3[C@@H]4[C@@H](O)C[C@H]5C[C@@H](O)CC[C@@]5(C)[C@H]4C[C@@H](O)[C@]32C)ccc1O | 5.8% | – |
| COc1cc(CNC(=O)CCCCCCCC/C=C/CCCCCCCCC(=O)NCc2ccc(O)c(OC)c2)ccc1O | 85.7% | 1.58 nM |
